Screening data: PubChem BioAssay, several laboratories
Diaphorase act – activates diaphorase or chemically reduces, flagging diaphorase assay artifacts | Diaphorase/resazurin coupled assay, resorufin fluorescence, 16 min; stronger effect = higher value; 1 = vehicle wells, 0 = NADH-free wells | activation factor at 20 µM | actives 0.005% (n = 190,000) | AID 1229;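 active = diaphorase activity raised at least twofold by the compound at 20 µM; inactive = activation factor below 2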
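Material: purified diaphorase enzyme from Clostridium kluyveri / Medium: HEPES pH 7.4 buffer with MgCl2 and Tween 20 / Schedule: enzyme reaction of 16 min at room temperature / Measured by: resorufin fluorescence, excitation 544 nm, emission 590 nm / Evaluation: rise in resorufin formation, marking diaphorase activation or chemical reduction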
WT yeast gro inh – growth inhibition of WT yeast, mitochondrial fusion screen | mitochondrial fusion phenotypic screen, WT strain | inhibition, % at 10 µM | actives 2.1% (n = 190,000) | AID 1362; in the data active = inhibition above about 58%; tested in S. cerevisiae
Cl transport mod – modulators of human KCC2 chloride dependent transport | Q9H2X9 | KCC2 cells, thallium flux FluoZin-2 fluorescence | B-score of Tl+ flux slope (higher = more flux/activation; lower = inhibition) at 10 µM | actives 2.2% (n = 190,000);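 active = thallium flux slope and its plate-corrected score both differing from the plate sample mean at a set confidence after two filtering rounds, in either direction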;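 note: slope of fluorescence scaled to starting intensity during 10 to 20 s after thallium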
L major viab – reduces viability of Leishmania major promastigotes. actives 9% (n = 200,000). resazurin fluorescence viability. inhibition, % at 10 µM; in the data active = inhibition above about 50%;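 note: promastigotes grown with compound for 44 hours at 28 °C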
Diaphorase inh – diaphorase inhibition or chemical oxidation counter-screen; diaphorase resazurin-to-resorufin fluorescence, NADH, 16 min; bacterial (C. kluyveri) enzyme, not human; inhibition, % at 20 µM; actives 0.69% (n = 190,000);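 active = primary screen inhibition at 20 µM above a set limit, cut at about 50% in these data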;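 note: plate controls were DMSO with full reaction for no effect and wells lacking NADH for full effect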
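Test system: bacterial diaphorase enzyme (C. kluyveri); Quantity: 0.14 U/mL diaphorase, enzyme working solution; Times: reaction incubation of 16 min at room temperature; Measured by: fluorescence of resorufin formed from resazurin, Ex 544/Em 590 nm; Benchmarks: positive control minus NADH, DMSO neutral control.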
ROMK primary – modulators of human ROMK potassium channel. AID 1918. B-score at 10 µM. actives 2% (n = 130,000). Tet-inducible ROMK, thallium flux fluorescence; actives lie on both sides. P48048;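 active = signal ratio slope over the read window, or its plate-corrected B-score, at least 3 SD from the plate mean, either direction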;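 note: B-score of the F/F0 ratio slope over 7 to 12 s after thallium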
KCC2 sec1 – KCC2 (human) modulation, secondary assay; HEK293-KCC2, thallium flux, FluoZin2 fluorescence; stronger effect = higher value; normalised thallium flux (F/F0 slope) at 10 µM; AID 1713; shares compounds with Cl transport mod; actives 15% (n = 3,700);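 active = thallium flux slope above the same plate's solvent-only control mean plus 3 SD; inconclusive = the two replicate wells disagree; inactive = no significant difference from solvent-only control wells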
KCC2 bumet counter – thallium flux persisting under bumetanide in KCC2 cells, counter-screen secondary assay. shares compounds with Cl transport mod. HEK293-KCC2 + bumetanide/ouabain, thallium flux FluoZin2; stronger effect = higher value. normalized thallium flux at 10 µM. actives 49% (n = 3,700);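 active = thallium entry rate above the same plate's blocked-transporter control wells by more than 3 SD; inconclusive = the two repeat wells disagree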;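 note: raw slope of fluorescence over initial fluorescence between 10 and 20 s after thallium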
KCC2 secondary2 – KCC2 (human) modulation, second secondary assay | actives 23% (n = 3,700) | normalized thallium flux at 10 µM | shares compounds with Cl transport mod | HEK293-KCC2, thallium flux FluoZin2 fluorescence; actives lie on both sides; F/F0 rise rate, 10–20 s post-thallium;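 active = thallium flux slope more than 3 SD above or below the plate's solvent-only control mean, mostly below; inconclusive = the two repeat wells disagreed; inactive = no significant shift from solvent-only controls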;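 note: raw slope with 0.1% DMSO as baseline and bumetanide as block control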
HEK293 Tl flux – acts in parental HEK cells, KCC2 counter-screen | shares compounds with Cl transport mod | HEK293 parental cells, thallium flux FluoZin2, ouabain; baseline-ratio fluorescence slope, 10–20 s after thallium | thallium flux rate (normalised fluorescence) at 10 µM | actives 46% (n = 3,700);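 active = thallium flux rate significantly above the same plate's solvent-only control wells, beyond their mean plus 3 SD; inconclusive = the two replicate wells gave conflicting results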
KCC2 ouabain – modulates human KCC2 on retest with ouabain; AID 1717; shares compounds with Cl transport mod; actives 48% (n = 3,700); raw Tl+ flux slope (below DMSO = inhibition, above = activation) at 10 µM; HEK293-KCC2, thallium flux FluoZin2 fluorescence; bidirectional: low = inhibitor, high = activator;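 active = thallium flux slope beyond 3 SD from same-plate DMSO control mean in most replicates, usually higher, sometimes lower; inconclusive = repeat tests gave conflicting results; inactive = no significant difference from controls in most replicates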;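 note: slope of initial-normalized fluorescence between seconds 10 and 20 after thallium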
HEK293 Tl flux2 – acts in parental HEK cells, second KCC2 counter-screen. AID 1718. actives 33% (n = 3,700). HEK293 parental, thallium flux FluoZin-2 fluorescence slope. shares compounds with Cl transport mod. thallium flux slope at 10 µM;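 active = thallium flux slope above the same plate's solvent-control mean plus 3 SD in both duplicate wells; inconclusive = duplicate wells that disagreed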;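 note: run without ouabain in cells lacking the KCC2 cotransporter; slope of fluorescence scaled to its starting value between 10 and 20 s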
* hit, by the source's call; ? = inconclusive; / = no result shown. Shown are actives, neighbours in structure and some others; about 12% of the full set was active somewhere.

SMILES | Diaphorase act | WT yeast gro inh | Cl transport mod | L major viab | Diaphorase inh | ROMK primary | KCC2 sec1 | KCC2 bumet counter | KCC2 secondary2 | HEK293 Tl flux | KCC2 ouabain | HEK293 Tl flux2
CC(=O)N1CC=C2C(C#N)=C(N)C(C#N)(C#N)[C@H](c3ccoc3)[C@H]2C1 | 0.7 | 10 | 0.51 | 2 | 27 | -0.75 | / | / | / | / | / | /
COc1cccc(-c2nc(NCCN3CCOCC3)c3ccccc3n2)c1O | 0.9 | -18 | -0.041 | 35 | 13 | -0.84 | 0.01 | 0.0072 | 0.033 | 0.0078 | 0.021 | ?
Cc1ccc2[nH]c(=S)cc(C)c2c1 | 0.7 | 11 | 21* | -1 | 25 | 1.2 | 0.011 | ? | 0.038 | ? | ? | 0.019*
COc1ccc(Cn2c(=S)[nH]c3ccccc32)cc1 | 0.9 | 8 | 11* | -1 | 7 | -0.01 | 0.0072 | 0.0099* | 0.031 | 0.013* | ? | 0.012*
Cc1cc(C(=O)C(=O)O)c(C)n1-c1ccc(Cl)c(Cl)c1 | 0.8 | 9 | -0.56 | -7 | 17 | 0.25 | / | / | / | / | / | /
O=C(CO/N=C/c1c(Cl)cccc1Cl)NNC(=O)c1ccc(Cl)cc1 | / | / | 6.7* | / | / | -0.41 | 0.0097 | 0.013* | 0.034 | ? | 0.021 | 0.012
COc1ccc(N2C(=O)C(CC(=O)Nc3ccccc3)N(Cc3ccccn3)C2=S)cc1 (stereo not given) | 0.8 | -6 | 0.071 | 23 | 21 | -0.028 | / | / | / | / | / | /
CCn1c(N2CCC(Cc3ccccc3)CC2)nc2c1c(=O)[nH]c(=O)n2C | 0.9 | 56 | -3.1* | 10 | 14 | / | 0.0078 | 0.0046 | 0.032 | 0.0061* | 0.016* | 0.011
CCOc1cc2[nH]c(=O)n(CCCN3CCN(c4ccc(OC)cc4)CC3)c(=O)c2cc1OCC | 0.9 | -3 | -0.22 | 4 | 7 | / | / | / | / | / | / | /
O=C(CCc1ccccn1)N1CCCC(CNS(=O)(=O)c2cccs2)C1 (stereo not given) | 0.9 | -16 | -0.92 | -2 | 13 | 0.38 | / | / | / | / | / | /
COc1ccc2c(CC(=O)Nc3nccs3)coc2c1 | 0.9 | -3 | -0.22 | 2 | 12 | 0.25 | / | / | / | / | / | /
COc1ccc(-c2cc(C(=O)N3CC4(C)CC3CC(C)(C)C4)no2)cc1 (stereo not given) | 0.9 | 20 | 0.33 | 15 | 12 | 0.39 | / | / | / | / | / | /
CCC(c1nnnn1Cc1ccccc1)N1CCN(c2ccccc2)CC1 (stereo not given) | / | 9 | -3.9* | 38 | / | -0.15 | 0.016 | 0.0042 | ? | 0.0066 | 0.015* | 0.0097
CC(CCc1ccccc1)NC(=O)C(Cc1ccccc1)NS(=O)(=O)c1cccs1 (stereo not given) | 0.9 | 24 | -3.6* | 89* | 6 | -0.077 | 0.0061 | 0.0038 | ? | ? | 0.015* | 0.0094
CCCCNS(=O)(=O)c1ccc(NC(=O)c2c(-c3ccccc3Cl)noc2C)cc1 | 0.9 | 2 | -0.35 | 19 | 14 | -0.081 | / | / | / | / | / | /
COc1ccc(S(=O)(=O)Nc2ccccc2Cl)cc1NC(C)=O | 1 | 0 | -1.4 | 3 | -2 | 1.7 | / | / | / | / | / | /
O=C(O)c1ccc(NC(=S)NC(=O)c2cccc(COc3ccccc3)c2)cc1 | 0.6 | 91* | -3.7* | -8 | 42 | 1.3 | 0.0083 | ? | 0.034 | 0.004 | ? | 0.011
Cc1cc(Br)ccc1OCC(=O)NNC(=O)C(=O)Nc1ccccc1 | 1.2 | -46 | / | -3 | -16 | / | 0.022* | 0.093* | ? | 0.087* | 0.075* | 0.072*
